Results published in ChEMBL document CHEMBL4665830, “Self-Adjuvanting Cancer Vaccines from Conjugation-Ready Lipid A Analogues and Synthetic Long Peptides” (J Med Chem, 2020).
Activity calls are given as the source filed them. No cut-off for these calls is given here. Where a SMILES comes first, the peptide text is derived from it. [ ]: non-standard residue; d: D form. The star is where a group is joined. X1 = CCCCCCCCCCC[C@H](CC(=O)N[C@H]1[C@H](OC[C@H](NC(=O)C[C@@H](CCCCCCCCCCC)OC(=O)CCCCCCCCC)C(=O)O)O[C@H](CNC(=O)COCCOCCOCCNC(=O)CCCN2C(=O)CC(*)C2=O)[C@@H](OP(=O)(O)O)[C@@H]1OC(=O)C[C@@H](CCCCCCCCCCC)OC(=O)CCCCCCCCC)OC(=O)CCCCCCCCC; X2 = CCCCCCCCCCC[C@H](CC(=O)N[C@H]1[C@H](OC[C@H](NC(=O)C[C@@H](CCCCCCCCCCC)OC(=O)CCCCCCCCC)C(=O)O)O[C@H](COC(=O)COCCOCCOCCNC(=O)CCCN2C(=O)CC(*)C2=O)[C@@H](OP(=O)(O)O)[C@@H]1OC(=O)C[C@@H](CCCCCCCCCCC)OC(=O)CCCCCCCCC)OC(=O)CCCCCCCCC; Mpa = O=C(O)CCS

Tests used:
Mus musculus [1] = assay: Induction of T-cell activation in C57BL/6 mouse assessed as induction of SIINFEKL-specific T-cell responses in blood at 5 nmol dosed intradermally; format: functional, organism-based
B3Z = assay: Induction of T-cell activation in SIINFEKL-specific mouse B3Z cells at 0.875 to 7 uM by colorimetry based in-vitro antigen presentation assay; format: functional; conditions: dose microM 0.875-7
[2] = target: T1, Toll-like receptor 4 (Mus musculus) (UniProt Q9QUK6); assay: Activation of TLR4 in C57BL/6 mouse dendritic cells assessed as induction of IL-12p40 secretion at 0.098 to 100 nM incubated for 24 hrs by ELISA; conditions: Dendritic cell, dose nM 0.098-100, time 24.0 hrs
T1 sequence (whole entry): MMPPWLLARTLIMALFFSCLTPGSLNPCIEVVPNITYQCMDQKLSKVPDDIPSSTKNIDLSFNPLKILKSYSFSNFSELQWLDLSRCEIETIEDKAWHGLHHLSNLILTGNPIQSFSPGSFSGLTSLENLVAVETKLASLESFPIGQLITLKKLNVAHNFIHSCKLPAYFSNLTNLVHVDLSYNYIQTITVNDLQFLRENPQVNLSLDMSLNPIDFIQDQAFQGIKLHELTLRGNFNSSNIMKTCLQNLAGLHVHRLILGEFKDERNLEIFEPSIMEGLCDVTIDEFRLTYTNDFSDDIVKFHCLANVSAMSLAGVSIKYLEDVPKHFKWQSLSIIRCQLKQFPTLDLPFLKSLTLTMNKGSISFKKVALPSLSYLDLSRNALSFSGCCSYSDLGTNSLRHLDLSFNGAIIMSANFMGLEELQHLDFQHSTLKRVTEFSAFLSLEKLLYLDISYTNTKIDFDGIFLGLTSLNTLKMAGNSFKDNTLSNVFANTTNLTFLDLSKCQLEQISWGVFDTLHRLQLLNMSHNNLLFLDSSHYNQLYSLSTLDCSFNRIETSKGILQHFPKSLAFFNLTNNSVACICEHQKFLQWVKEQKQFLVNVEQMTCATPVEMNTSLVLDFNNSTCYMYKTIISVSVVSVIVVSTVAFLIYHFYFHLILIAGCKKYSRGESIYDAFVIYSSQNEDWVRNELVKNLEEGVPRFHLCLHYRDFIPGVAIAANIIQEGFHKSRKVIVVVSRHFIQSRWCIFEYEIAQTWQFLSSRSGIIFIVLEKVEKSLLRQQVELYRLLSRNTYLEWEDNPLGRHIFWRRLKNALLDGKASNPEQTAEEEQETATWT
How it was run: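 D1 cells (immature spleen-derived DC line, C57BL/6 H-2b), 50 000 per well in R1-supplemented IMDM, given an equal volume of 2x compound in medium (500 μM DMSO stocks, sonicated 15 min). Incubated 24 h at 37 °C; IL-12p40 in supernatant measured by ELISA. MPLA served as TLR4 control; unconjugated peptide as negative control.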

Mus musculus [3] = assay: Induction of T-cell activation in C57BL/6 mouse assessed as induction of differentiation into effector memory T cells at 5 nmol dosed intradermally followed by booster dose after 14 days and measured after 7 days; format: functional, organism-based; conditions: time 21.0 day
Mus musculus [4] = assay: Induction of T-cell activation in C57BL/6 mouse assessed as induction of differentiation into memory CD127+/KLRG1low responses at 5 nmol dosed intradermally followed by booster dose after 14 days and measured after 7 days; format: functional, organism-based; conditions: time 21.0 day
Mus musculus [5] = assay: Induction of T-cell activation in C57BL/6 mouse assessed as induction of SIINFEKL-specific T-cell responses in inguinal lymph nodes at 5 nmol dosed intradermally followed by booster dose after 14 days and measured after 8 days; format: functional, organism-based; conditions: time 22.0 day
Mus musculus [6] = assay: Induction of T-cell activation in C57BL/6 mouse assessed as induction of SIINFEKL-specific T-cell responses in spleen at 5 nmol dosed intradermally followed by booster dose after 14 days and measured after 8 days; format: functional, organism-based; conditions: time 22.0 day
Mus musculus [7] = assay: Induction of T-cell activation in C57BL/6 mouse assessed as induction of SIINFEKL-specific T-cell responses in blood at 5 nmol dosed intradermally followed by booster dose after 14 days and measured after 7 days; format: functional, organism-based; conditions: time 21.0 day
Mus musculus [8] = assay: (§1) Induction of T-cell activation in C57BL/6 mouse assessed as increase in SIINFEKL-specific CD8+ T cells level in inguinal lymph nodes at 5 nmol dosed intradermally followed by booster dose after 14 days and 1 week later injection of cells loaded with SIINFEKL peptide and measured after 18 hrs post last dose by CFSE staining based flow cytometric analysis; format: functional, organism-based; conditions: time 21.0 day
Mus musculus [9] = assay: as §1, with “induction of specific killing of the SIINFEKL-loaded target cells” for “increase”, “spleen” for “SIINFEKL-specific CD8+ T cells level in inguinal lymph nodes”; format: functional, organism-based; conditions: time 21.0 day

## CCCCCCCCCCC[C@H](CC(=O)N[C@H]1[C@H](OC[C@H](NC(=O)C[C@@H](CCCCCCCCCCC)OC(=O)CCCCCCCCC)C(=O)O)O[C@H](CO)[C@@H](OP(=O)(O)O)[C@@H]1OC(=O)C[C@@H](CCCCCCCCCCC)OC(=O)CCCCCCCCC)OC(=O)CCCCCCCCC
Mus musculus [1]
  Activity: Active
B3Z
  Activity: Active
[2]; filed as activator
  Activity: Active

## CCCCCCCCCCC[C@H](CC(=O)N[C@H]1[C@H](OC[C@H](NC(=O)C[C@@H](CCCCCCCCCCC)OC(=O)CCCCCCCCC)C(=O)O)O[C@H](COC(=O)COCCOCCOCCNC(=O)CCCN2C(=O)CC(SCCC(=O)N[C@@H](CC(=O)O)C(=O)N[C@@H](CCC(=O)O)C(=O)N[C@H](C(=O)N[C@@H](CO)C(=O)NCC(=O)N[C@@H](CC(C)C)C(=O)N[C@@H](CCC(=O)O)C(=O)N[C@@H](CCC(N)=O)C(=O)N[C@@H](CC(C)C)C(=O)N[C@@H](CCC(=O)O)C(=O)N[C@@H](CO)C(=O)N[C@H](C(=O)N[C@H](C(=O)N[C@@H](CC(N)=O)C(=O)N[C@@H](Cc3ccccc3)C(=O)N[C@@H](CCC(=O)O)C(=O)N[C@@H](CCCCN)C(=O)N[C@@H](CC(C)C)C(=O)N[C@@H](C)C(=O)N[C@@H](C)C(=O)N[C@@H](C)C(=O)N[C@@H](C)C(=O)N[C@@H](C)C(=O)N[C@@H](CCCCN)C(N)=O)[C@@H](C)CC)[C@@H](C)CC)C(C)C)C2=O)[C@@H](OP(=O)(O)O)[C@@H]1OC(=O)C[C@@H](CCCCCCCCCCC)OC(=O)CCCCCCCCC)OC(=O)CCCCCCCCC (stereo not given in full) ([Mpa](X2)DEVSGLEQLESIINFEKLAAAAAK-NH2)
Mus musculus [3]
  Activity: Active
Mus musculus [4]
  Activity: Active
Mus musculus [5]
  Activity: Active
Mus musculus [6]
  Activity: Active
Mus musculus [1]
  Activity: Active
Mus musculus [7]
  Activity: Active
B3Z
  Activity: Active
[2]; filed as activator
  Activity: Active

## CCCCCCCCCCC[C@@H](O)CC(=O)N[C@@H]1[C@@H](OC(=O)C[C@H](O)CCCCCCCCCCC)[C@H](O)[C@@H](CO[C@@H]2O[C@H](CO)[C@@H](OP(=O)(O)O)[C@H](OC(=O)C[C@@H](CCCCCCCCCCC)OC(=O)CCCCCCCCC)[C@H]2NC(=O)C[C@@H](CCCCCCCCCCC)OC(=O)CCCCCCCCC)O[C@H]1O
[2]; filed as activator
  Activity: Active

## CCCCCCCCCCC[C@H](CC(=O)N[C@H]1[C@H](OC[C@H](NC(=O)C[C@@H](CCCCCCCCCCC)OC(=O)CCCCCCCCC)C(=O)O)O[C@H](CNC(=O)COCCOCCOCCNC(C)=O)[C@@H](OP(=O)(O)O)[C@@H]1OC(=O)C[C@@H](CCCCCCCCCCC)OC(=O)CCCCCCCCC)OC(=O)CCCCCCCCC
[2]; filed as activator
  Activity: Active

## CCCCCCCCCCC[C@H](CC(=O)N[C@H]1[C@H](OC[C@H](NC(=O)C[C@@H](CCCCCCCCCCC)OC(=O)CCCCCCCCC)C(=O)O)O[C@H](CNC(=O)COCCOCCOCCNC(=O)CCCN2C(=O)CC(SCCC(=O)N[C@@H](CC(=O)O)C(=O)N[C@@H](CCC(=O)O)C(=O)N[C@H](C(=O)N[C@@H](CO)C(=O)NCC(=O)N[C@@H](CC(C)C)C(=O)N[C@@H](CCC(=O)O)C(=O)N[C@@H](CCC(N)=O)C(=O)N[C@@H](CC(C)C)C(=O)N[C@@H](CCC(=O)O)C(=O)N[C@@H](CO)C(=O)N[C@H](C(=O)N[C@H](C(=O)N[C@@H](CC(N)=O)C(=O)N[C@@H](Cc3ccccc3)C(=O)N[C@@H](CCC(=O)O)C(=O)N[C@@H](CCCCN)C(=O)N[C@@H](CC(C)C)C(=O)N[C@@H](C)C(=O)N[C@@H](C)C(=O)N[C@@H](C)C(=O)N[C@@H](C)C(=O)N[C@@H](C)C(=O)N[C@@H](CCCCN)C(N)=O)[C@@H](C)CC)[C@@H](C)CC)C(C)C)C2=O)[C@@H](OP(=O)(O)O)[C@@H]1OC(=O)C[C@@H](CCCCCCCCCCC)OC(=O)CCCCCCCCC)OC(=O)CCCCCCCCC (stereo not given in full) ([Mpa](X1)DEVSGLEQLESIINFEKLAAAAAK-NH2)
Mus musculus [8]
  Activity: Active
Mus musculus [9]
  Activity: Active
Mus musculus [3]
  Activity: Active
Mus musculus [4]
  Activity: Active
Mus musculus [5]
  Activity: Active
Mus musculus [6]
  Activity: Active
Mus musculus [1]
  Activity: Active
Mus musculus [7]
  Activity: Active
B3Z
  Activity: Active
[2]
  Activity: inactive

## CCCCCCCCCCC[C@H](CC(=O)N[C@H]1[C@H](OC[C@H](NC(=O)C[C@@H](CCCCCCCCCCC)OC(=O)CCCCCCCCC)C(=O)O)O[C@H](COC(=O)COCCOCCOCCNC(C)=O)[C@@H](OP(=O)(O)O)[C@@H]1OC(=O)C[C@@H](CCCCCCCCCCC)OC(=O)CCCCCCCCC)OC(=O)CCCCCCCCC
[2]; filed as activator
  Activity: Active

## CCCCCCCCCCC[C@H](CC(=O)N[C@H]1[C@H](OC[C@H](NC(=O)C[C@@H](CCCCCCCCCCC)OC(=O)CCCCCCCCC)C(=O)O)O[C@H](COC(=O)CCCCCCCCCCNC(C)=O)[C@@H](OP(=O)(O)O)[C@@H]1OC(=O)C[C@@H](CCCCCCCCCCC)OC(=O)CCCCCCCCC)OC(=O)CCCCCCCCC
[2]
  Activity: inactive
